System: HEK-293T
Assay: Multiplex assay against HEK293T;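 on Population Tubulin-Different-Phenotype (%): share of the cells with healthy nuclei that show this phenotype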
Type: toxicity, cell-based
Conditions: human
Outline: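 Cells stained live at seeding with Hoechst33342, BioTracker Green Microtubule Cytoskeleton Dye, MitoTracker Red and Annexin V Alexa Fluor 680 were imaged on a CQ1 microscope at 37°C and 5% CO2 after compound addition. Their classification by CellPathfinder machine-learning gating ran from Hoechst high-intensity objects versus normal cells, to healthy, pyknosed or fragmented nuclei among normal cells, to mitotic or apoptotic among pyknosed cells. Tubulin, mitochondrial-mass and membrane-permeability phenotypes are per cents of healthy-nucleus cells.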

[1] = 12 h, 1 µM, compound concentration 1 uM, replicate 1
[2] = 12 h, 1 µM, compound concentration 1 uM, replicate 2
[3] = 12 h, 10 µM, compound concentration 10 uM, replicate 1
[4] = 12 h, 10 µM, compound concentration 10 uM, replicate 2
[5] = 24 h, 1 µM, compound concentration 1 uM, replicate 1
[6] = 24 h, 1 µM, compound concentration 1 uM, replicate 2
[7] = 24 h, 10 µM, compound concentration 10 uM, replicate 1
[8] = 24 h, 10 µM, compound concentration 10 uM, replicate 2
[9] = 48 h, 1 µM, compound concentration 1 uM, replicate 1
[10] = 48 h, 1 µM, compound concentration 1 uM, replicate 2
[11] = 48 h, 10 µM, compound concentration 10 uM, replicate 1
[12] = 48 h, 10 µM, compound concentration 10 uM, replicate 2

What does the source list for `CN1CCCC(n2nc(Cc3ccc(Cl)cc3)c3ccccc3c2=O)CC1.Cl` (stereo not given) [AZELASTINE HYDROCHLORIDE]?
Population Apoptotic (%) [1]: 50%; Population Fragmented Nuclei (%) [1]: 8%; Population Healthy Nuclei (%) [1]: 42%; Population Hoechst High Intensity Objects (%) [1]: 9%; Population Membrane Permeable-Phenotype (%) [1]: 3%; Population Mitochondria Different-Phenotype (%) [1]: 94%; Population Mitotic Cells (%) [1]: 49%; Population Normal (%) [1]: 90%; Population Pyknosed Nuclei (%) [1]: 50%; Population Tubulin-Different-Phenotype (%) [1]: 84%; Total Cell Count [1]: 333; Population Apoptotic (%) [2]: 40%; Population Fragmented Nuclei (%) [2]: 6%; Population Healthy Nuclei (%) [2]: 24%; Population Hoechst High Intensity Objects (%) [2]: 5%; Population Membrane Permeable-Phenotype (%) [2]: 4%; Population Mitochondria Different-Phenotype (%) [2]: 61%; Population Mitotic Cells (%) [2]: 59%; Population Normal (%) [2]: 94%; Population Pyknosed Nuclei (%) [2]: 69%; Population Tubulin-Different-Phenotype (%) [2]: 68%; Total Cell Count [2]: 190; Population Apoptotic (%) [3]: 82%; Population Fragmented Nuclei (%) [3]: 11%; Population Healthy Nuclei (%) [3]: 16%; Population Hoechst High Intensity Objects (%) [3]: 19%; Population Membrane Permeable-Phenotype (%) [3]: 2%; Population Mitochondria Different-Phenotype (%) [3]: 100%; Population Mitotic Cells (%) [3]: 17%; Population Normal (%) [3]: 80%; Population Pyknosed Nuclei (%) [3]: 72%; Population Tubulin-Different-Phenotype (%) [3]: 78%; Total Cell Count [3]: 289; Population Apoptotic (%) [4]: 89%; Population Fragmented Nuclei (%) [4]: 5%; Population Healthy Nuclei (%) [4]: 23%; Population Hoechst High Intensity Objects (%) [4]: 4%; Population Membrane Permeable-Phenotype (%) [4]: 3%; Population Mitochondria Different-Phenotype (%) [4]: 98%; Population Mitotic Cells (%) [4]: 10%; Population Normal (%) [4]: 95%; Population Pyknosed Nuclei (%) [4]: 70%; Population Tubulin-Different-Phenotype (%) [4]: 56%; Total Cell Count [4]: 231; Population Apoptotic (%) [5]: 56%; Population Fragmented Nuclei (%) [5]: 8%; Population Healthy Nuclei (%) [5]: 37%; Population Hoechst High Intensity Objects (%) [5]: 11%; Population Membrane Permeable-Phenotype (%) [5]: 3%; Population Mitochondria Different-Phenotype (%) [5]: 92%; Population Mitotic Cells (%) [5]: 43%; Population Normal (%) [5]: 88%; Population Pyknosed Nuclei (%) [5]: 54%; Population Tubulin-Different-Phenotype (%) [5]: 83%; Total Cell Count [5]: 353; Population Apoptotic (%) [6]: 50%; Population Fragmented Nuclei (%) [6]: 7%; Population Healthy Nuclei (%) [6]: 49%; Population Hoechst High Intensity Objects (%) [6]: 4%; Population Membrane Permeable-Phenotype (%) [6]: 5%; Population Mitochondria Different-Phenotype (%) [6]: 66%; Population Mitotic Cells (%) [6]: 50%; Population Normal (%) [6]: 95%; Population Pyknosed Nuclei (%) [6]: 43%; Population Tubulin-Different-Phenotype (%) [6]: 74%; Total Cell Count [6]: 223; Population Apoptotic (%) [7]: 82%; Population Fragmented Nuclei (%) [7]: 13%; Population Healthy Nuclei (%) [7]: 13%; Population Hoechst High Intensity Objects (%) [7]: 19%; Population Membrane Permeable-Phenotype (%) [7]: 0%; Population Mitotic Cells (%) [7]: 17%; Population Normal (%) [7]: 80%; Population Pyknosed Nuclei (%) [7]: 72%; Population Tubulin-Different-Phenotype (%) [7]: 59%; Total Cell Count [7]: 289; Population Apoptotic (%) [8]: 93%; Population Fragmented Nuclei (%) [8]: 8%; Population Healthy Nuclei (%) [8]: 33%; Population Hoechst High Intensity Objects (%) [8]: 7%; Population Membrane Permeable-Phenotype (%) [8]: 4%; Population Mitochondria Different-Phenotype (%) [8]: 100%; Population Mitotic Cells (%) [8]: 6%; Population Normal (%) [8]: 92%; Population Pyknosed Nuclei (%) [8]: 58%; Population Tubulin-Different-Phenotype (%) [8]: 38%; Total Cell Count [8]: 230; Population Apoptotic (%) [9]: 49%; Population Fragmented Nuclei (%) [9]: 14%; Population Healthy Nuclei (%) [9]: 42%; Population Hoechst High Intensity Objects (%) [9]: 14%; Population Membrane Permeable-Phenotype (%) [9]: 3%; Population Mitochondria Different-Phenotype (%) [9]: 72%; Population Mitotic Cells (%) [9]: 50%; Population Normal (%) [9]: 85%; Population Pyknosed Nuclei (%) [9]: 42%; Population Tubulin-Different-Phenotype (%) [9]: 70%; Total Cell Count [9]: 404; Population Apoptotic (%) [10]: 47%; Population Fragmented Nuclei (%) [10]: 7%; Population Healthy Nuclei (%) [10]: 65%; Population Hoechst High Intensity Objects (%) [10]: 5%; Population Membrane Permeable-Phenotype (%) [10]: 6%; Population Mitochondria Different-Phenotype (%) [10]: 48%; Population Mitotic Cells (%) [10]: 52%; Population Normal (%) [10]: 94%; Population Pyknosed Nuclei (%) [10]: 26%; Population Tubulin-Different-Phenotype (%) [10]: 71%; Total Cell Count [10]: 324; Population Apoptotic (%) [11]: 79%; Population Fragmented Nuclei (%) [11]: 20%; Population Healthy Nuclei (%) [11]: 6%; Population Hoechst High Intensity Objects (%) [11]: 27%; Population Membrane Permeable-Phenotype (%) [11]: 0%; Population Mitochondria Different-Phenotype (%) [11]: 100%; Population Mitotic Cells (%) [11]: 20%; Population Normal (%) [11]: 72%; Population Pyknosed Nuclei (%) [11]: 73%; Population Tubulin-Different-Phenotype (%) [11]: 38%; Total Cell Count [11]: 297; Population Apoptotic (%) [12]: 89%; Population Fragmented Nuclei (%) [12]: 8%; Population Healthy Nuclei (%) [12]: 57%; Population Hoechst High Intensity Objects (%) [12]: 18%; Population Mitochondria Different-Phenotype (%) [12]: 99%; Population Mitotic Cells (%) [12]: 10%; Population Normal (%) [12]: 81%; Population Pyknosed Nuclei (%) [12]: 34%; Population Tubulin-Different-Phenotype (%) [12]: 15%; Total Cell Count [12]: 231

— ChEMBL document CHEMBL4689842, “EUbOPEN Chemogenomics Library wave 1” (2021)
